ChEMBL document CHEMBL3286368, “Delayed and Prolonged Histone Hyperacetylation with a Selective HDAC1/HDAC2 Inhibitor” (ACS Med Chem Lett, 2014)

Tests used:
[1] = Cmax in CD1 nu/nu mouse xenografted with human HCT116 cells at 50 mg/kg, po qd for 3 weeks; format: ADME, organism-based, HCT-116; set-up: dose 50 mg/kg, route oral; conditions: in vivo
Method in brief: (§1)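 HCT116 cells (5 × 10^6 per mouse) injected subcutaneously into the right flank of CD1 nu/nu mice. Once tumors reached ~325 mm3, mice were randomized into groups of 12 and dosed orally for 21 days, once daily (qd) or biweekly (biw). Vehicle was 40% v/v PEG-400 plus 25% w/v HPβCD at 20 μL/g.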

[2] = Cmax in CD1 nu/nu mouse xenografted with human HCT116 cells at 200 mg/kg, po qd for 3 weeks; format: ADME, organism-based, HCT-116; set-up: dose 200 mg/kg, route oral; conditions: in vivo; method in brief: as §1
[3] = Cmax in CD1 nu/nu mouse xenografted with human HCT116 cells at 350 mg/kg, po administered biweekly for 3 weeks; format: ADME, organism-based, HCT-116; set-up: dose 350 mg/kg, route oral; conditions: in vivo; method in brief: as §1
[4] = Cmax in CD1 nu/nu mouse xenografted with human HCT116 cells at 875 mg/kg, po administered biweekly for 3 weeks; format: ADME, organism-based, HCT-116; set-up: dose 875 mg/kg, route oral; conditions: in vivo; method in brief: as §1
[5] = AUC (0 to 24 hrs) in CD1 nu/nu mouse xenografted with human HCT116 cells at 100 mg/kg, po qd for 3 weeks; format: ADME, organism-based, HCT-116; set-up: time < 24 hr, dose 100 mg/kg, route oral; conditions: in vivo
Method in brief: (§2)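 HCT116 cells (5 × 10^6/mouse) injected sc into right flank of CD1 nu/nu mice; at ~325 mm3 tumors, randomized into groups of 12. Oral dosing 21 days, once daily or biweekly, in 40% v/v PEG-400 and 25% w/v HPβCD at 20 μL/g. […] Tumor size by caliper.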

[6] = AUC (0 to 24 hrs) in CD1 nu/nu mouse xenografted with human HCT116 cells at 150 mg/kg, po qd for 3 weeks; format: ADME, organism-based, HCT-116; set-up: time < 24 hr, dose 150 mg/kg, route oral; conditions: in vivo; method in brief: as §2
[7] = AUC (0 to 24 hrs) in CD1 nu/nu mouse xenografted with human HCT116 cells at 350 mg/kg, po administered biweekly for 3 weeks; format: ADME, organism-based, HCT-116; set-up: time < 24 hr, dose 350 mg/kg, route oral; conditions: in vivo; method in brief: as §2
[8] = AUC (0 to 24 hrs) in CD1 nu/nu mouse xenografted with human HCT116 cells at 525 mg/kg, po administered biweekly for 3 weeks; format: ADME, organism-based, HCT-116; set-up: time < 24 hr, dose 525 mg/kg, route oral; conditions: in vivo; method in brief: as §2
[9] = test system: Mus musculus; assay: Unbound Cmin in 3 week po dosed CD1 nu/nu mouse xenografted with human HCT116 cells after 24 hrs; format: ADME, organism-based, HCT-116; conditions: in vivo
[10] = Plasma clearance in CD-1 mouse at 5 mg/kg, iv; format: ADME, organism-based; set-up: dose 5 mg/kg, route intravenous
Method in brief: (§3)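 Intravenous dosing at 5 (mouse), 2 (rat), 0.5 (dog) and 0.5 (monkey) mg/kg. Plasma clearance, steady-state volume of distribution and half-life derived from the plasma profile.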

[11] = Oral bioavailability in CD-1 mouse at 10 mg/kg; format: ADME, organism-based; conditions: in vivo
[12] = Plasma protein binding in CD-1 mouse at 2 uM; format: ADME, cell-free; conditions: read-out: PPB (converted)
Method in brief: (§4)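 Plasma protein binding measured in mouse, rat, dog and monkey plasma at 2 μM compound.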

[13] = test system: Rattus norvegicus; assay: Dose normalized AUC in Sprague-Dawley rat at 4 mg/kg, po; format: ADME, organism-based; set-up: dose 4 mg/kg, route oral; conditions: in vivo
Method in brief: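 Oral exposure, dose-normalized (μM·h·kg/mg), from a PK study also run with iv dosing (rat 2 mg/kg iv, 4 mg/kg po; monkey 0.5 mg/kg iv, 1 mg/kg po). Plasma clearance, Vdss, half-life and oral bioavailability also derived.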

[14] = Oral bioavailability in Sprague-Dawley rat at 4 mg/kg; format: ADME, organism-based; conditions: in vivo
[15] = Plasma protein binding in Sprague-Dawley rat at 2 uM; format: ADME, cell-free; conditions: read-out: PPB (converted); method in brief: as §4
[16] = Oral bioavailability in beagle dog at 1 mg/kg; format: ADME, organism-based, Canis lupus familiaris; conditions: in vivo
[17] = Plasma clearance in rhesus monkey at 0.5 mg/kg, iv; format: ADME, organism-based, Macaca mulatta; set-up: dose 0.5 mg/kg, route intravenous; method in brief: as §3
[18] = Half life in rhesus monkey at 0.5 mg/kg, iv; format: ADME, organism-based, Macaca mulatta; set-up: dose 0.5 mg/kg, route intravenous; conditions: in vivo; method in brief: as §3
[19] = Oral bioavailability in rhesus monkey at 1 mg/kg; format: ADME, organism-based, Macaca mulatta; conditions: in vivo
[20] = Drug metabolism in liver microsomes (unknown origin) assessed as CYP-mediated oxidation; format: ADME
[21] = test system: Mus musculus; assay: Inhibition of HDAC in CD1 nu/nu mouse tumor xenografted with human HCT116 cells assessed as plasma drug level causing increase in H2BK5 acetylation at 67 mg/kg, po tid after 8 hrs by ELISA; format: functional, HCT-116
[22] = test system: Mus musculus; assay: Inhibition of HDAC in CD1 nu/nu mouse tumor xenografted with human HCT116 cells assessed as plasma drug level causing increase in H2BK5 acetylation at 67 mg/kg, po tid after 24 hrs by ELISA; format: functional, HCT-116
[23] = test system: Mus musculus; assay: Inhibition of HDAC in CD1 nu/nu mouse tumor xenografted with human HCT116 cells assessed as plasma drug level causing increase in H2BK5 acetylation at 67 mg/kg, po tid after 48 hrs by ELISA; format: functional, HCT-116
[24] = test system: Mus musculus; assay: Inhibition of HDAC in CD1 nu/nu mouse tumor xenografted with human HCT116 cells assessed as plasma drug level causing increase in H2BK5 acetylation at 67 mg/kg, po tid after 72 hrs by ELISA; format: functional, HCT-116
[25] = test system: Mus musculus; assay: Inhibition of HDAC in CD1 nu/nu mouse tumor xenografted with human HCT116 cells assessed as plasma drug level causing increase in H2BK5 acetylation at 100 mg/kg, po bid after 1 hr by ELISA; format: functional, HCT-116
[26] = test system: Mus musculus; assay: Inhibition of HDAC in CD1 nu/nu mouse tumor xenografted with human HCT116 cells assessed as plasma drug level causing increase in H2BK5 acetylation at 100 mg/kg, po bid after 4 hrs by ELISA; format: functional, HCT-116
[27] = test system: Mus musculus; assay: Inhibition of HDAC in CD1 nu/nu mouse tumor xenografted with human HCT116 cells assessed as plasma drug level causing increase in H2BK5 acetylation at 200 mg/kg, po qd after 48 hrs by ELISA; format: functional, HCT-116
[28] = test system: Mus musculus; assay: Inhibition of HDAC in CD1 nu/nu mouse tumor xenografted with human HCT116 cells assessed as plasma drug level causing increase in H2BK5 acetylation at 200 mg/kg, po qd after 72 hrs by ELISA; format: functional, HCT-116
[29] = Plasma clearance in Sprague-Dawley rat at 2 mg/kg, iv; format: ADME, organism-based; set-up: dose 2 mg/kg, route intravenous; method in brief: as §3
[30] = test system: Mus musculus; assay: Inhibition of HDAC in CD1 nu/nu mouse tumor xenografted with human HCT116 cells assessed as plasma drug level causing increase in H2BK5 acetylation at 67 mg/kg, po tid after 1 hr by ELISA; format: functional, HCT-116
[31] = test system: HCT-116; assay: cells; format: functional, Homo sapiens
[32] = in vivo; conditions: CD1 nu/nu, mouse, po, 150 mg/kg

With `Nc1ccc(-c2cccs2)cc1NC(=O)c1ccc(N2CCC3(CC2)CNC(=O)O3)nc1` the Cmax [1] was 3.5 µM, the Cmax [2] was 40.4 µM and the Cmax [3] was 32.8 µM. For the same compound, the Cmax [4] was 56.4 µM, the AUC at 24 h [5] was 110 µM·h and the AUC at 24 h [6] was 208 µM·h. It also gave an AUC at 24 h [7] of 566 µM·h, an AUC at 24 h [8] of 808 µM·h and a fCmin [9] of 48 nM. It also gave a clearance [10] of 27 mL/min/kg, a bioavailability [11] of 82% and a fraction unbound at 2 µM [12] of 0.015. For the same compound, the AUC/dose [13] was 3 µM·kg·h/mg, the bioavailability [14] was 28% and the fraction unbound at 2 µM [15] was 0.002. For the same compound, the bioavailability [16] was 17%, the clearance [17] was 27 mL/min/kg and the half-life [18] was 7.1 h. The bioavailability [19] was 100%, the Drug metabolism [20] was “metabolite_notdetected” and the INH [21] was 8.2 µM. It also gave an INH [22] of 1.5 µM, an INH [23] of 0.1 µM and an INH [24] of 0.3 µM. For the same compound, the INH [25] was 14.3 µM, the INH [26] was 9.6 µM and the INH [27] was 0.2 µM. The INH [28] was 0.3 µM, the clearance [29] was 3.6 mL/min/kg and the INH [30] was 14.9 µM. It also gave a GI25 [31] of 50 nM, a GI75 [31] of 188 nM and a GI90 [31] of 367 nM. For the same compound, the concentration at 24 h [32] was 3.3 µM.
